In article PMC6133078 (European Journal of Drug Metabolism and Pharmacokinetics, 2018):
Counter-ions that a name gives are not always drawn.

Legend:
[1] = Stability tests of puquitinib in human plasma QC samples; assay type: physicochemical; conditions: in words
Summary of the method: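 Plasma QC samples (3.00, 250.00, 400.00 ng/mL) were tested three ways: extracted samples at room temperature for about 72 h; three freeze (−80 °C) and thaw (room temperature) cycles within a month, analysed in triplicate; and storage at −80 °C for 1 month. Quantified by HPLC–MS/MS against same-day calibration; accuracy given as RE%.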

xenograft = xenograft mice model; preliminary studies; cited from earlier work
[2] = test system: several cancer cell lines, such as lung, breast, ovarian, colon, prostate cancer, leukemia, lymphoma and osteosarcoma; conditions: according to the data in vitro; cited from earlier work

In the case of `c1cnc2ccc(Nc3nc(NC4CC4)c4nc[nH]c4n3)cc2c1` [puquitinib, Puquitinib mesylate], the “stability during short-term, freeze and thaw and long-term tests” value [1] is given as “good stability”, the antitumor efficacy (xenograft) is given as “clear antitumor efficacy” and the IC50 [2] is given as 500 to 2000 nM.
